Experimental findings from ChEMBL document CHEMBL1141716, “Discovery and optimization of substituted piperidines as potent, selective, CNS-penetrant alpha4beta2 nicotinic acetylcholine receptor potentiators” (Bioorg Med Chem Lett, 2008) are described below.

Data set [1] addresses T1, Neuronal acetylcholine receptor; alpha4/beta2 (Homo sapiens, UniProt P17787+P43681). In words: Activation of human alpha4beta2 nAChR assessed as potentiation of submaximal response to […] relative to maximal nicotine response. The class given is protein-complex assay. In a few lines: (§1)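 Fluorescence-based functional assay; compounds first screened at 10 µM for increase of the fluorescent response to an EC₁₂ concentration of nicotine, actives then run dose–response; EC₅₀ and peak response recorded, efficacy expressed as % of maximal nicotine response; average of n ≥ 2.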

In data set [2] the target is T1, Neuronal acetylcholine receptor; alpha4/beta2. Put plainly: Activation of human alpha4beta2 nAChR assessed as potentiation of submaximal response to nicotine induced current. In a few lines: as §1
The target of data set [3] is Neuronal acetylcholine receptor; alpha3/beta2 (Homo sapiens, UniProt P17787+P32297). Put plainly: Activation of human alpha3beta2 nAChR assessed as potentiation of submaximal response to nicotine induced current. In a few lines:
as §1

Data set [4] concerns the target Neuronal acetylcholine receptor; alpha3/beta4 (Homo sapiens, UniProt P30926+P32297). In words: Activation of human alpha3beta4 nAChR assessed as potentiation of submaximal response to nicotine induced current. The class given is protein-complex assay. In a few lines: as §1
The subject of data set [5] is MDR1. Put plainly: Permeability efflux ratio in MDR1 expressing pig LLC-PK1 cells. The class given is ADME, cell-based, Sus scrofa.
Data set [6] in a line: Plasma concentration in Sprague-Dawley rat at 5 mg/kg, ip after 1 hr. The class given is ADME, organism-based. Also on record: dose 5 mg/kg, route intraperitoneal. In a few lines: (§2)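 Rats dosed ip at 5 mg/kg in DMSO; sacrificed at 1 h; plasma, brain and CSF collected and drug concentrations measured.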
A short description of data set [7]: Drug level in Sprague-Dawley rat CSF at 5 mg/kg, ip after 1 hr. The class given is ADME, organism-based, Cerebrospinal fluid. Also on record: dose 5 mg/kg, route intraperitoneal. Conditions: read-out: Drug uptake. In a few lines: as §2
Data set [8] is described as follows: Drug level in Sprague-Dawley rat brain at 5 mg/kg, ip after 1 hr. Details: dose 5 mg/kg, route intraperitoneal. Conditions: read-out: Drug uptake. The class given is ADME, organism-based. In a few lines: as §2
Data set [9] concerns the target Neuronal acetylcholine receptor; alpha4/beta2 (Rattus norvegicus, UniProt P09483+P12390). In words: Activation of rat alpha4beta2 nAChR by fluorescence assay. It is filed as protein-complex assay.
The target of data set [10] is Neuronal acetylcholine receptor subunit alpha-7 (Homo sapiens, UniProt P36544). In words: Activation of human alpha7 nAChR assessed as potentiation of submaximal response to nicotine induced current.
Sequence of Neuronal acetylcholine receptor subunit alpha-7 (P36544 whole entry, the tested form may be a part): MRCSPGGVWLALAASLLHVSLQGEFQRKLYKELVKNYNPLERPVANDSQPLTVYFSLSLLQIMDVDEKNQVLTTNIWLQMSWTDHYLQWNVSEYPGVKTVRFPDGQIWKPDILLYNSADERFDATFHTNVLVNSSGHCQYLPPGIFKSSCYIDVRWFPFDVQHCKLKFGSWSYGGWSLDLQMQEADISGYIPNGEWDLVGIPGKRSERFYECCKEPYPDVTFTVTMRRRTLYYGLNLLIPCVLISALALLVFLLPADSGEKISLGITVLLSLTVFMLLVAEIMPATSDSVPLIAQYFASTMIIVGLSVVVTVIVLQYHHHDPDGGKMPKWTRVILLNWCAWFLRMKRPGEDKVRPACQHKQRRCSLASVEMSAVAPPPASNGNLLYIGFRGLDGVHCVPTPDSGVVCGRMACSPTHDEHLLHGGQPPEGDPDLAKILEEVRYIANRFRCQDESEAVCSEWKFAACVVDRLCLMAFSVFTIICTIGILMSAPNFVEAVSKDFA
The target of data set [11] is Neuronal acetylcholine receptor; alpha4/beta2 (Rattus norvegicus) (UniProt P09483+P12390). In words: Activation of rat alpha4beta2 nAChR expressed in HEK293 cells assessed as potentiation of acetylcholine-induced current by whole cell patch clamp. The class given is cell-based. In a few lines: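 Whole-cell patch-clamp with fast-flow perfusion under physiological ionic conditions; acetylcholine as agonist, holding potential −80 mV; compound also applied alone to check for evoked inward currents.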
A general note: The patch-clamp technique gives a direct electrical read-out from membranes.

Data set [12] concerns the target T1, Neuronal acetylcholine receptor; alpha4/beta2. In words: Displacement of [3H]cytisine from human alpha4beta2 nAChR at =>30 uM. The class given is protein-complex assay. A general note: In a radioligand displacement assay an active substance lowers the binding of a labelled ligand.

pEC50: −log10 of the molar value. Calls of active or inactive are those of the source. No cut-off for these calls is given here.

T1 sequence (P17787 whole entry): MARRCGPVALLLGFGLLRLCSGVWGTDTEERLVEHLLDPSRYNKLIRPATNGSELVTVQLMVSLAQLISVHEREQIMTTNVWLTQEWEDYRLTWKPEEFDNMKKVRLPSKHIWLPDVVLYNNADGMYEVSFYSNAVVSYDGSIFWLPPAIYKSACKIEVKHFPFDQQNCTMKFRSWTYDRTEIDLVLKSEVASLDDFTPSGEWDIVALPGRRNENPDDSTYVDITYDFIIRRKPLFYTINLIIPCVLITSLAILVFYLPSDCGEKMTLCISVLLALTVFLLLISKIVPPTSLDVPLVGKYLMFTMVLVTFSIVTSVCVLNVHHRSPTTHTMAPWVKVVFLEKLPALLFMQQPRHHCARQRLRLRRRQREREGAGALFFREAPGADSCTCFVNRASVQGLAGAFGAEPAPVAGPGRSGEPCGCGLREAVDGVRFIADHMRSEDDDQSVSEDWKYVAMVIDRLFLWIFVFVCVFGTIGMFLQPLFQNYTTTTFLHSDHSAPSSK
T1 sequence (P43681 whole entry): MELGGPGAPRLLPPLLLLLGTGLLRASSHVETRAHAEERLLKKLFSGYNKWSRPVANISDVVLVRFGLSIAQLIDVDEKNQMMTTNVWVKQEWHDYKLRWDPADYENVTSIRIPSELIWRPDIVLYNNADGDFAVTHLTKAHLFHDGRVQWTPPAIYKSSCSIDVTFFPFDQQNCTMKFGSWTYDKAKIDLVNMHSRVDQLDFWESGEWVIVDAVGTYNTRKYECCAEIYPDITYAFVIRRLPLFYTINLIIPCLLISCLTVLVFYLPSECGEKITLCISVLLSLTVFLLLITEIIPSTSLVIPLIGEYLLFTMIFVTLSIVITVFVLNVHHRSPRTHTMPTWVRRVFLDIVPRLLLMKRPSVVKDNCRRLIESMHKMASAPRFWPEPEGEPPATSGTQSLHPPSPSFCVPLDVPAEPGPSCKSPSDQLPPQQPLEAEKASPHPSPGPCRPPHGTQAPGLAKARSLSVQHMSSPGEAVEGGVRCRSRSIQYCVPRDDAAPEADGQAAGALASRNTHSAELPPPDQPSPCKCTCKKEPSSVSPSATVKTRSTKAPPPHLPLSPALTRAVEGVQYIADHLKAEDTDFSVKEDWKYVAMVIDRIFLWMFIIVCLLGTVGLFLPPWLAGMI
Sequence of Neuronal acetylcholine receptor; alpha3/beta2 (P17787 whole entry): as the sequence (P17787 whole entry) above
Sequence of Neuronal acetylcholine receptor; alpha3/beta2 (P32297 whole entry): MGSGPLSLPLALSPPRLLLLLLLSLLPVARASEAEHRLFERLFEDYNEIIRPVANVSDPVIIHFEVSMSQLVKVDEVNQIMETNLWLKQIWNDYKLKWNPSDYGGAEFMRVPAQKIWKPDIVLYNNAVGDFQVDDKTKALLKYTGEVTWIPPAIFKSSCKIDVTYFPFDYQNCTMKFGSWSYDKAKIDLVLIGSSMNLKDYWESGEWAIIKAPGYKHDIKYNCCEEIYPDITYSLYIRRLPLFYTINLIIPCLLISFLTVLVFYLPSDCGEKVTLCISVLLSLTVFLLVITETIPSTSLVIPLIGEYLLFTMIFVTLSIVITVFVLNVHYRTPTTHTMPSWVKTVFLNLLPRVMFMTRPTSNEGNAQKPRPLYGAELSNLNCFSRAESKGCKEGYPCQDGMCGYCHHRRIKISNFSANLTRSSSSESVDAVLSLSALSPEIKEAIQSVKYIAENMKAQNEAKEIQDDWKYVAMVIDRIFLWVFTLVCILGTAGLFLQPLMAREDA
Sequence of Neuronal acetylcholine receptor; alpha3/beta4 (P30926 whole entry): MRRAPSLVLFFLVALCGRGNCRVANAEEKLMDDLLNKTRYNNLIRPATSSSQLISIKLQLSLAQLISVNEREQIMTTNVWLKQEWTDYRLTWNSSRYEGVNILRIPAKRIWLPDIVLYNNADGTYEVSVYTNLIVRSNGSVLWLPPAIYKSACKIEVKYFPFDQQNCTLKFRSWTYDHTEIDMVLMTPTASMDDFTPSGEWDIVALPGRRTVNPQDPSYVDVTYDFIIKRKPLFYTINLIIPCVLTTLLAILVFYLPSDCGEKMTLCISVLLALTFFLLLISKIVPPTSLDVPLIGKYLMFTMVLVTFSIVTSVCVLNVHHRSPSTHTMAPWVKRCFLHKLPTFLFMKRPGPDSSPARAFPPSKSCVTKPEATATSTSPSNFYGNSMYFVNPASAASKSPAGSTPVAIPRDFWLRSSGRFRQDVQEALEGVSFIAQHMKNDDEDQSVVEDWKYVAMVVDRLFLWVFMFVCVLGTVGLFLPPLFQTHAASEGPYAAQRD
Sequence of Neuronal acetylcholine receptor; alpha3/beta4 (P32297 whole entry): as the sequence (P32297 whole entry) above
Sequence of Neuronal acetylcholine receptor; alpha4/beta2 (Rattus norvegicus, UniProt P09483+P12390) (P09483 whole entry): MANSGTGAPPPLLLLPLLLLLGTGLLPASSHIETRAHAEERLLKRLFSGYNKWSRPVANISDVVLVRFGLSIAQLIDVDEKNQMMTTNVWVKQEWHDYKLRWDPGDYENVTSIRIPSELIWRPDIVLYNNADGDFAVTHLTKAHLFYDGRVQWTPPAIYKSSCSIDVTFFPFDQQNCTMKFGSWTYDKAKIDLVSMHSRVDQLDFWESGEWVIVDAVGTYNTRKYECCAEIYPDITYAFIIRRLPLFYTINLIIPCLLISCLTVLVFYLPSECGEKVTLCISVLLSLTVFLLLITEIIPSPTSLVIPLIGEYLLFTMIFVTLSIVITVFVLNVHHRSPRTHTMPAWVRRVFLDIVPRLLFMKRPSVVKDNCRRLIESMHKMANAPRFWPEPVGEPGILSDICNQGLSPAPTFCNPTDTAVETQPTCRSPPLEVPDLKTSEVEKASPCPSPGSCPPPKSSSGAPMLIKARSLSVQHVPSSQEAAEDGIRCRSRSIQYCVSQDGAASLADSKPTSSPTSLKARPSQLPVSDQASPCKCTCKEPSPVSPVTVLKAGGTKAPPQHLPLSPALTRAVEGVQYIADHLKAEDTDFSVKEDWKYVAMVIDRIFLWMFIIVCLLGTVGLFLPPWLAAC
Sequence of Neuronal acetylcholine receptor; alpha4/beta2 (Rattus norvegicus, UniProt P09483+P12390) (P12390 whole entry): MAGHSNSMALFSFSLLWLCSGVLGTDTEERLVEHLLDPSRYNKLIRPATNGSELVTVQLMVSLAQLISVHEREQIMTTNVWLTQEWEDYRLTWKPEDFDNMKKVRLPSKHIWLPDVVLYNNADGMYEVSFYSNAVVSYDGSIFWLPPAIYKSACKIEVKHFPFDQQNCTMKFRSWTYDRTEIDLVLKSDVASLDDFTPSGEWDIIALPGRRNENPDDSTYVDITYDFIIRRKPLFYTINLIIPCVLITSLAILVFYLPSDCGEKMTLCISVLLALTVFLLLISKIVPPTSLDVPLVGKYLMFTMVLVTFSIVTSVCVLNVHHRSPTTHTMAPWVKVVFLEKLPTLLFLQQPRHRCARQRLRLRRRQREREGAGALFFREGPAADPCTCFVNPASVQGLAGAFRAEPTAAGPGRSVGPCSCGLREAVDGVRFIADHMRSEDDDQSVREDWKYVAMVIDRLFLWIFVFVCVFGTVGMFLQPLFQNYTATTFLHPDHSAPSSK

One may read the pEC50 as the negative decadic logarithm of the EC50, by convention in mol/L. Turning to `Clc1ccccc1-c1cc(-c2cnn(C3CCNCC3)c2)on1`, the Efficacy in data set [1] is 38%. In addition, the pEC50 in [2] was 6.92; in data set [3], less than 4.00; in [4], less than 4.00.

For the compound `Cc1c(-c2cc(-c3ccccc3)no2)cnn1C1CCNCC1`, in data set [1], the Efficacy was 31%. Moreover, in [2], the pEC50 was 5.92.

In the case of `Cc1c(-c2cc(-c3c(F)cccc3Cl)no2)cnn1C1CCNCC1`, the Efficacy in data set [1] worked out at 66%. In addition, in data set [2], the pEC50 was 8.22.

With `Fc1ccc(Cl)c(-c2cc(-c3cnn(C4CCNCC4)c3)on2)c1`, the Efficacy in [1] was determined as 29%. In addition, the pEC50 in data set [2] is 6.57.

`Fc1cccc(Cl)c1-c1cc(-c2cnn(C3CCNCC3)c2)on1`: in data set [1], the Efficacy is 60%. In addition, in data set [2], the pEC50 is 7.32.

With `Fc1ccc(-c2cc(-c3cnn(C4CCNCC4)c3)on2)c(Cl)c1`, in data set [1], the Efficacy was found to be 56%. Further, in [2], the negative-log EC50 (pEC50) was 6.66.

Turning to `c1nn(C2CCNCC2)cc1-c1cc(C2CCCCC2)no1`, in [1], the Efficacy came to 16%. Further, the negative-log EC50 (pEC50) in data set [2] was 5.34.

As a reminder, the efflux ratio is the permeability from basolateral to apical divided by that in the opposite direction, in the common usage. `CCn1c(-c2cc(-c3c(F)cccc3Cl)no2)cnc1C1(F)CCNCC1`: the Efficacy in [1] was determined as 74%. Also, the negative-log EC50 (pEC50) in [2] is 8.52. For the same compound, in data set [5], the efflux ratio was 1. Besides, the concentration at 1 h was 600 nM in data set [6], 29 nM in data set [7] and 6.5 µM in [8].

Regarding `c1ccc(-c2cc(-c3cnn(C4CCNCC4)c3)on2)cc1`, the negative logarithm of the EC50 (pEC50) in data set [2] was less than 4.00.

For `Cc1c(-c2cc(-c3ccccc3Cl)no2)cnn1C1CCNCC1`, in data set [1], the Efficacy turned out to be 71%. Besides, the pEC50 was 7.74 in data set [2], 7.70 in [9] and less than 4.00 in [10]. Further, the results for the concentration at 1 h in [6], in data set [7] and in [8] were 610 nM, 130 nM and 5.2 µM, respectively. The result in data set [11] was Active. In data set [12], the result was inactive.

For the compound `CCn1c(-c2cc(-c3c(F)cccc3Cl)no2)cnc1C1CCNCC1`, the Efficacy in [1] is 87%. For the same compound, the pEC50 in data set [2] is 8.52. Moreover, the efflux ratio in data set [5] was more than 10.

On to `Fc1cccc(-c2cc(-c3cnn(C4CCNCC4)c3)on2)c1Cl`, for which the Efficacy in [1] turned out to be 47%. Further, the pEC50 in data set [2] is 6.64.

Regarding `Clc1sccc1-c1cc(-c2cnn(C3CCNCC3)c2)on1`, the Efficacy in data set [1] amounted to 42%. In data set [2], the pEC50 was 6.89.

Take `CN(Cc1cc(-c2ccccc2Cl)no1)C(=O)C1CCNCC1`: the Efficacy in [1] came out at 41%. For the same compound, the pEC50 was 6.46 in data set [2], less than 4.00 in [3] and less than 4.00 in data set [4].

For `Cn1c(-c2cc(-c3c(F)cccc3Cl)no2)cnc1C1(F)CCNCC1`, in data set [1], the Efficacy is 68%. Moreover, in [2], the pEC50 is 7.47. The efflux ratio in data set [5] was determined as 1.

`Clc1cnccc1-c1cc(-c2cnn(C3CCNCC3)c2)on1`: the Efficacy in data set [1] was determined as 50%. In addition, the negative logarithm of the EC50 (pEC50) in data set [2] is 6.70.

Regarding `Clc1ccccc1-c1cc(-c2cnc(C3CCNCC3)s2)on1`, the Efficacy in data set [1] was determined as 63%. The pEC50 in data set [2] is 7.48. Further, the concentration at 1 h in [6] was found to be 300 nM; in data set [7], 21 nM; in data set [8], 8.5 µM.

As for `Clc1cccc(Cl)c1-c1cc(-c2cnn(C3CCNCC3)c2)on1`, in data set [1], the Efficacy was determined as 73%. Further, the pEC50 in [2] was 6.39.

Regarding `Cn1c(-c2cc(-c3c(F)cccc3Cl)no2)cnc1C1CCNCC1`, in [1], the Efficacy was 71%. The pEC50 in data set [2] was 7.92. Moreover, the efflux ratio in data set [5] was more than 10.

Turning to `Cc1cc(-c2cnn(C3CCNCC3)c2)on1`, the Efficacy in data set [1] worked out at 19%. In addition, the pEC50 in [2] is 5.89.
